Consider ten molecules from ChEMBL document CHEMBL1122931, “Uridine 5'-diphosphate glucose analogues. Inhibitors of protein glycosylation that show antiviral activity” (J Med Chem, 1985).

One data set concerns HeLa. The data set can be described thus: (§1) Concentration that induces 50% cell toxicity was determined using monolayers of uninfected HeLa cells. In kind it is cell-based. The following applies: human, hela; read-out: Tox50. The essentials: (§2)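 Uninfected HeLa monolayers, grown in DMEM with 10% newborn calf serum, were exposed to several concentrations of compound. They were incubated for 48 h at 37 °C, as in the parallel HSV-1 cytopathic-effect assay. Toxicity was judged by phase-contrast microscopy.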

The subject of another data set is Human alphaherpesvirus 1. The data set can be described thus: Concentration that protects by 50% the cytopathic effect induced by herpes simplex virus - 1. In kind it is functional. In short, it runs like this: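 HeLa monolayers (DMEM + 10% newborn calf serum) infected with HSV-1 strain KOS (Vero-grown and titrated) at moi 0.5 pfu/cell in presence of several compound concentrations; 48 h at 37 °C, then cytopathic effect scored by phase-contrast microscopy. Toxicity judged microscopically in uninfected cells.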
On the technique in general: Cytopathic effects are the visible damage that an infection or toxin causes in cultured cells.

Data set [1] in a line: as §1. The format is cell-based. The following applies: human, monolayers of uninfected HeLa cells; read-out: Tox50. In short, it runs like this:
as §2

Regarding `CC(=O)N[C@H]1[C@@H](O[C@@H]2O[C@H](CC(O)[C@H]3O[C@@H](n4ccc(=O)[nH]c4=O)[C@H](O)[C@@H]3O)[C@H](O)[C@H](O)[C@H]2NC(=O)/C=C/CC(C)C)O[C@H](CO)[C@@H](N)[C@@H]1O` (some centres undefined) [TUNICAMYCIN], the CC50 with HeLa worked out at 1 µM.
`O=c1[nH]c(=O)n([C@H]2C[C@H](O)[C@@H](CO)O2)cc1/C=C/Br` [BRIVUDINE] registered a CPE50 in the data set with Human alphaherpesvirus 1 of 1 µM. Besides, the CC50 in data set [1] was 400 µM.
Consider `CC1(C)O[C@@H]2[C@H](O1)[C@@H](COS(=O)(=O)NC(=O)O[C@H]1O[C@H](COCc3ccccc3)[C@@H](OCc3ccccc3)[C@H](OCc3ccccc3)[C@H]1OCc1ccccc1)O[C@H]2n1ccc(=O)[nH]c1=O`, for which, in the data set on Human alphaherpesvirus 1, the CPE50 is 85 µM. Also, in data set [1], the CC50 is 230 µM.
`CC(=O)N[C@H]1[C@@H](OC(=O)NS(=O)(=O)OC[C@H]2OC(n3ccc(=O)[nH]c3=O)[C@H](O)[C@@H]2O)O[C@H](COC(C)=O)[C@@H](OC(C)=O)[C@@H]1OC(C)=O` (some centres undefined): in the data set on Human alphaherpesvirus 1, the CPE50 is above 575 µM. The CC50 in data set [1] is above 575 µM.
In the case of `Nc1nc2c(ncn2COCCO)c(=O)[nH]1` [ACYCLOVIR], the CPE50 with Human alphaherpesvirus 1 was found to be 60 µM. In data set [1], the CC50 came out at 10000 µM.
`NC(=O)O[C@H]1O[C@H](COCc2ccccc2)[C@@H](OCc2ccccc2)[C@H](OCc2ccccc2)[C@H]1OCc1ccccc1` came in with a CPE50 in the data set on Human alphaherpesvirus 1 above 350 µM. For the same molecule, in data set [1], the CC50 was above 350 µM.
With `O=C(NS(=O)(=O)OC[C@H]1OC(n2ccc(=O)[nH]c2=O)[C@H](O)[C@@H]1O)O[C@H]1O[C@H](COCc2ccccc2)[C@@H](OCc2ccccc2)[C@H](OCc2ccccc2)[C@H]1OCc1ccccc1` (some centres undefined), in the data set with Human alphaherpesvirus 1, the CPE50 worked out at 90 µM. Besides, the CC50 in data set [1] stood at 360 µM.
`CC1(C)O[C@@H]2[C@H](O1)[C@@H](COS(N)(=O)=O)O[C@H]2n1ccc(=O)[nH]c1=O` returned a CPE50 with Human alphaherpesvirus 1 of 740 µM. For the same molecule, the CC50 in data set [1] stood at 740 µM.
`CC1(C)O[C@@H]2[C@H](O1)[C@@H](COC(N)=O)O[C@H]2n1ccc(=O)[nH]c1=O` came in with a CPE50 with Human alphaherpesvirus 1 above 660 µM. In addition, in data set [1], the CC50 is above 660 µM.
The molecule `NC12CC3CC(CC(C3)C1)C2` [AMANTADINE] came in with a CPE50 in the data set on Human alphaherpesvirus 1 of 200 µM. In addition, in data set [1], the CC50 was 500 µM.
